From ChEMBL document CHEMBL4196009, “Novel vitexin-inspired scaffold against leukemia” (Eur J Med Chem, 2018)
The source made the active and inactive calls. The calls are words filed in the database; no cut-off is given here.

What was measured:
SUP-B15 [1] = assay: Induction of apoptosis in human SUP-B15 cells assessed as early apoptotic cells at 10 uM after 24 hrs by Annexin V-FITC/propidium iodide staining-based flow cytometry (reference value: 0.1%); type: functional
SUP-B15 [2] = assay: Induction of apoptosis in human SUP-B15 cells assessed as late apoptotic cells at 10 uM after 24 hrs by Annexin V-FITC/propidium iodide staining-based flow cytometry (reference value: 2.2%); type: functional
KOPN-8 [3] = assay: Cell cycle arrest in human KOPN8 cells assessed as accumulation at G2/M phase at 10 uM after 24 hrs by propidium iodide staining-based flow cytometry (reference value: 9.67%); type: functional
In short: (§1)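 KOPN-8 cells treated 24 h alongside a DMSO vehicle and a staurosporine (2.0 µM) positive control. Apoptosis was scored by FITC Annexin V / propidium iodide flow cytometry with quadrant gating (early, late apoptotic). DNA content was measured by PI staining to give the percentage of cells in G0/G1, S and G2/M. Groups were compared by t-test; error bars are SD.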

KOPN-8 [4] = assay: Cell cycle arrest in human KOPN8 cells assessed as accumulation at S phase at 10 uM after 24 hrs by propidium iodide staining-based flow cytometry (reference value: 66.56%); type: functional; in short: as §1
KOPN-8 [5] = assay: Induction of apoptosis in human KOPN8 cells assessed as upregulation of cleaved PARP level after 3 to 24 hrs by Western blot analysis; type: functional, cell-based
In short: (§2)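 KOPN-8 cells were exposed to compound for 3 h and 24 h, with or without N-acetylcysteine added to a parallel set as antioxidant. Lysates were analysed by Western blot for cleaved PARP, Mcl-1, Ser-2-phosphorylated RNAPII CTD, cMyc, total Rb and pRb. Signals were compared against controls for dose-dependent change.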

Homo sapiens [6] = species on record: Homo sapiens; assay: Inhibition of RNA polymerase 2 C-terminal domain phosphorylation at Ser2 residue in human KOPN8 cells after 24 hrs by Western blot analysis; type: cell-based; in short: as §2
KOPN-8 [7] = assay: Downregulation of total Rb expression in human KOPN8 cells after 24 hrs by Western blot analysis; type: cell-based; conditions: kopn-8, 24 h
In short: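 KOPN-8 cells were treated at 10–100 µM final, with or without N-acetylcysteine co-addition, for 3 h and 24 h. Lysates were analysed by Western blot for PARP cleavage, Mcl-1, phospho-Ser2 RNAPII CTD, c-Myc, total Rb and pRb. Levels are relative to the vehicle control.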

KOPN-8 [8] = assay: Induction of apoptosis in human KOPN8 cells assessed as effect on Mcl-1 level at 10 uM pre-treated with NAC for 1 hr and measured after 3 hrs by Western blot analysis relative to control; type: functional
Homo sapiens [9] = species on record: Homo sapiens; assay: Inhibition of RNA polymerase 2 C-terminal domain phosphorylation at Ser2 residue in human KOPN8 cells at 100 uM pre-treated with NAC for 1 hr and measured after 3 hrs by Western blot analysis relative to control; type: cell-based; in short: as §2
KOPN-8 [10] = assay: Effect on c-Myc expression in human KOPN8 cells at 10 uM pre-treated with NAC for 1 hr and measured after 24 hrs by Western blot analysis relative to control; type: functional
[11] = target: T1, Retinoblastoma-associated protein (Homo sapiens) (UniProt P06400); assay: Inhibition of Rb phosphorylation in human KOPN8 cells assessed as ratio of phosphorylated Rb to total Rb levels at 30 uM pre-treated with NAC for 1 hr and measured after 3 hrs by Western blot analysis relative to control; type: cell-based
T1 sequence (whole entry): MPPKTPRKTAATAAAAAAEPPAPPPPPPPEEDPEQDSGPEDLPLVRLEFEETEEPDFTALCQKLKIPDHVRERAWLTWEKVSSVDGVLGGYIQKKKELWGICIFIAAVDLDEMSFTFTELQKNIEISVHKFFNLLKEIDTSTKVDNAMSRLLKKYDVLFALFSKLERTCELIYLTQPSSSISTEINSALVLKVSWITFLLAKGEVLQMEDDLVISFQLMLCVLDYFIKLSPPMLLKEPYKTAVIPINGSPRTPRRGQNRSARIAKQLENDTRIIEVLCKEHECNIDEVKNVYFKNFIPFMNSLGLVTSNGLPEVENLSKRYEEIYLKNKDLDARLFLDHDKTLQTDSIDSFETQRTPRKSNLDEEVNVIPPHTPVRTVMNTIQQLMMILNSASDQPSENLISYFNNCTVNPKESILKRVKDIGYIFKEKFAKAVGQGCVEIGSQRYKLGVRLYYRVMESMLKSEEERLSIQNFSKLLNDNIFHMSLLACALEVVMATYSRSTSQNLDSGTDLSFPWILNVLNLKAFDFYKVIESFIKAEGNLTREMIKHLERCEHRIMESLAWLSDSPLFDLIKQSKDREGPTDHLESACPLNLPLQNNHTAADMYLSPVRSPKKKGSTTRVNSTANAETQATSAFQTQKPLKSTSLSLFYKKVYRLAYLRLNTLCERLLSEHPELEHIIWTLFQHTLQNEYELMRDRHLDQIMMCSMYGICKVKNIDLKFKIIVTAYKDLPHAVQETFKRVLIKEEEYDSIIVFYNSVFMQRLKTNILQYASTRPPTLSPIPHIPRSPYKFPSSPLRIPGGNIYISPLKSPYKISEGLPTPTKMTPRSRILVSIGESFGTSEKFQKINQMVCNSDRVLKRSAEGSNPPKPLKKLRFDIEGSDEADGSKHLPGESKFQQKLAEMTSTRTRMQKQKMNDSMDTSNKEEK
In short: (§3)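 KOPN-8 pre-B ALL cells were treated for 3 h and 24 h, with or without N-acetyl cysteine added to a parallel set of cells as an antioxidant/ROS quencher. Lysates were analysed by Western blot for phosphorylated Rb and total Rb. The same blots also probed PARP cleavage, Mcl-1, Ser-2-phosphorylated RNAPII CTD and cMyc.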

[12] = target: T1, Retinoblastoma-associated protein (Homo sapiens); assay: Inhibition of Rb phosphorylation in human KOPN8 cells assessed as ratio of phosphorylated Rb to total Rb levels at 10 uM pre-treated with NAC for 1 hr and measured after 24 hrs by Western blot analysis relative to control; type: cell-based; in short: as §3
KOPN-8 [13] = assay: Induction of apoptosis in human KOPN8 cells assessed as late apoptotic cells at 5 uM after 24 hrs by Annexin V-FITC/propidium iodide staining-based flow cytometry (reference value: 9.5%); type: functional
In short: (§4)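 KOPN-8 cells were treated for 24 h, with a DMSO vehicle control and a staurosporine positive control. Cells were stained with FITC-Annexin V and propidium iodide and analysed by flow cytometry. Quadrant gating separated viable, early apoptotic, late apoptotic (Q2) and necrotic populations.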

KOPN-8 [14] = assay: Induction of apoptosis in human KOPN8 cells assessed as viable cells at 5 uM after 24 hrs by Annexin V-FITC/propidium iodide staining-based flow cytometry (reference value: 85.2%); type: functional; conditions: KOPN-8, 24 h, read-out: Activity; in short: as §4
SUP-B15 [15] = assay: Induction of apoptosis in human SUP-B15 cells assessed as late apoptotic cells at 5 uM after 24 hrs by Annexin V-FITC/propidium iodide staining-based flow cytometry (reference value: 2.2%); type: functional
KOPN-8 [16] = assay: Cell cycle arrest in human KOPN8 cells assessed as accumulation at S phase at 5 uM after 24 hrs by propidium iodide staining-based flow cytometry (reference value: 66.56%); type: functional; in short: as §1
KOPN-8 [17] = assay: Induction of apoptosis in human KOPN8 cells assessed as upregulation of cleaved PARP level at 0.5 uM after 3 hrs by Western blot analysis; type: functional, cell-based; in short: as §2

Row | Structure (SMILES) | Activity (SUP-B15 [1]) [%] | Activity (SUP-B15 [2]) [%] | Activity (KOPN-8 [3]) [%] | Activity (KOPN-8 [4]) [%] | Activity (KOPN-8 [5]) | inhibition (Homo sapiens [6]) | Activity (KOPN-8 [7]) | fold change (FC) (KOPN-8 [8]) | fold change (FC) (Homo sapiens [9]) | fold change (FC) (KOPN-8 [10]) | fold change (FC) [11] | fold change (FC) [12] | Activity (KOPN-8 [13]) [%] | viability at 5 µM (KOPN-8 [14]) [%] | Activity (SUP-B15 [15]) [%] | Activity (KOPN-8 [16]) [%] | Activity (KOPN-8 [17])
1 | COc1ccc(-c2c(I)c(=O)c3c(OC)cc(OC)cc3n2S(=O)(=O)c2ccc(OC)cc2)cc1 | 0.1 | 7 | 27.12 | 25.66 | Dose-dependent effect | Dose-dependent effect | Dose-dependent effect | 0.8 | 1.6 | 1.3 | 1 | 1 |  |  |  |  | 
2 | CN(C)C(=O)c1cc2cnc(Nc3ccc(N4CCNCC4)cn3)nc2n1C1CCCC1 [RIBOCICLIB] |  |  |  |  |  |  |  |  |  |  |  |  | 67.4 | 2.3 | 22.5 | 25.55 | Active
